The nature of data set [1]: Antioxidant activity assessed as peroxyl free radical scavenging activity by ORAC-fluorescence assay relative to alpha-phenyl-N-tert-butylnitrone. The format is functional. The procedure, abridged: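 Peroxyl scavenging by fluorescein ORAC at 60 °C in 75 mM phosphate buffer pH 7.4. Compounds at 10-1000 µM final with fluorescein 70 nM final; 30 s preincubation, then AAPH 12 mM final. Fluorescence (ex 490/em 515) read every minute for 12 min. Net AUC versus blank regressed on concentration and expressed as µmol PBN equivalents per µmol sample. Duplicates, at least three independent assays.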

In data set [2] the test system is SH-SY5Y. Briefly: Neuroprotective activity against human SH-SY5Y cells assessed as inhibition of H2O2-induced cellular damage at 10 uM after 24 hrs relative to control. The format is functional. Further details: scale not given: the % may be the effect or the level left. Summed up: (§1)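 SH-SY5Y cells (passages 3-16, MEM with 10% FBS, 37 °C, 5% CO2) seeded at 10^4 cells/well. Pretreated with compound at 10 µM for 1 h, then 100 µM H2O2 for 24 h; NAC 5 mM as positive control. Viability from LDH released into the medium. Difference relative to H2O2-only cells, normalized; neuroprotection computed from basal values. Triplicate, mean ± SD.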

The test system of data set [3] is SH-SY5Y. Briefly: Neuroprotective activity against human SH-SY5Y cells assessed as inhibition of H2O2-induced cellular damage at 10 uM dosed 1 hr prior to H2O2 challenge after 24 hrs relative to control. Further details: scale not given: the % may be the effect or the level left. The format is functional. Summed up: as §1
The test system of data set [4] is Radical scavenging activity. Put plainly: Antioxidant activity assessed as reduction of DPPH radical scavenging activity at 0.1 mM. Set-up: scale not given: the % may be the effect or the level left. The class given is functional. The procedure, abridged:
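DPPH reduction in ethanol. Test compound and DPPH both 0.1 mM final, preincubated 5 min at 37 °C, absorbance read at 520 nm. Reduction percentage = 100[(A0 − Ac)/A0], with A0 the untreated DPPH absorbance.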
In general terms: Loss of DPPH colour is used to gauge radical scavenging.

Data set [5] has as its system J774. Put plainly: Cytotoxicity against mouse J774 cells at 10 uM after 48 hrs by MTT assay. The class given is cell-based. The conditions noted are these: j774, 48 h.
Data set [6] concerns J774. Briefly: Cytotoxicity against mouse J774 cells after 48 hrs by MTT assay. The class given is cell-based. The conditions noted are these: J774, 48 h. Summed up: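 J774 murine macrophages seeded at 1 × 10^5 cells/well and left 48 h at 37 °C in 5% CO2 to attach. Exposed to compounds at 50-500 µM for 48 h. MTT 0.2 mg/mL final for 3 h, formazan dissolved in DMSO, absorbance at 560 nm. IC50 is the concentration reducing control absorbance by 50%, averaged over two experiments.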

Data set [7] is filed under the species Homo sapiens. Put plainly: Neuroprotective activity against oxidative stress-induced cell death in human neuroblastoma cells. The class given is functional, cell-based.
Data set [8] can be described thus: Permeability across porcine brain lipid coated polyvinylidene fluoride membrane by PAMPA. The class given is ADME. Particulars: pig, read-out: permeability. Summed up: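 PAMPA-BBB assay. Filter of the donor plate (PVDF, 0.45 µm) coated with porcine brain lipid in dodecane (20 mg/mL). Compounds at 1 mg/mL in PBS/ethanol (9:1), filtered, placed in donor wells; acceptor wells held PBS/ethanol (9:1). Sandwich left 120 min at 25 °C, acceptor concentration measured by UV. Four wells per sample, at least three runs, mean ± SD.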
(In general: PAMPA measures passive passage across an artificial lipid membrane.)

In data set [9] the test system is SH-SY5Y. Briefly: Neuroprotective activity against human SH-SY5Y cells assessed as inhibition of H2O2-induced cellular damage at 1 uM dosed 1 hr prior to H2O2 challenge after 24 hrs relative to control. Set-up: scale not given: the % may be the effect or the level left. The class given is functional. Summed up:
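SH-SY5Y neuroblastoma cells given compound at 1 µM 1 h before a 100 µM H2O2 challenge and then incubated 24 h. Viability measured as LDH activity and compared with H2O2-only cells; NAC 5 mM used as positive control. Three independent experiments, mean ± SD.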

For data set [10], the system named is Radical scavenging activity. Put plainly: Antioxidant activity assessed as reduction of DPPH radical scavenging activity at 10 mM. The format is functional. Further details: scale not given: the % may be the effect or the level left.

Active and inactive are the calls of the source. The calls are words filed in the database; no cut-off is given here.

In general, IC50 refers to the concentration needed to halve the response being measured.

Take `CC(C)(C)/[N+]([O-])=C/c1nc(-c2ccc(Cl)cc2)ns1`: the PBN equivalents in [1] amounted to 1.5. The Activity in data set [2] was 19.1%; in [3], 34%; in data set [4], 0%; in data set [5] it was “Non-toxic”. Also, in [6], half-maximal inhibition (IC50) was put at 200 µM.
For the compound `[O-]/[N+](=C\c1nc(-c2ccccc2)ns1)Cc1ccccc1`, the PBN equivalents in data set [1] came out at 3.5. Besides, the Activity in data set [2] was 18.1%; in data set [3], 33%; in data set [4], 0%; in data set [5], “Non-toxic”. In [6], this compound showed a half-inhibitory concentration (IC50) of 240 µM.
Regarding `Cc1nnsc1/C=[N+](\[O-])C(C)(C)C`, in [7], the result was inactive. Besides, the results for the Activity in data set [2], in [4] and in data set [5] were 0%, 0% and “Non-toxic”, respectively. This compound also gave an IC50 in data set [6] of over 400 µM.
For the compound `CCOC(=O)c1snnc1/C=[N+](\[O-])C(C)(C)C`, the result in data set [7] was inactive. Moreover, the Activity in data set [2] is 0%; in data set [4], 0%; in data set [5], “Non-toxic”. In data set [6], the IC50 is over 400 µM.
On to `Cc1c(/C=[N+](\[O-])C(C)(C)C)no[n+]1[O-]`, for which the PBN equivalents in data set [1] came to 2.5. Moreover, the Activity in data set [2] is 23%; in data set [3], 42%; in [4] it was 8%; in data set [5] it was “Non-toxic”. The IC50 in data set [6] is over 400 µM.
`CC(C)(C)c1cc(-c2nsc(/C=[N+](\[O-])C(C)(C)C)n2)cc(C(C)(C)C)c1O`: the Papp in data set [8] was determined as 4.5 ×10⁻⁶ cm/s. Moreover, the PBN equivalents in data set [1] was found to be 6. In addition, the Activity in [2] is 25.2%; in [3], 46%; in data set [4] it was 40%; in [5] it was “Non-toxic”; in data set [9], 20%. Further, in [6], the IC50 was over 400 µM.
Take `CC(C)(C)/[N+]([O-])=C/c1nc(-c2ccccc2)ns1`: the PBN equivalents in data set [1] is 5.5. The Activity was 20.7% in [2], 38% in [3], 0% in data set [4] and “Non-toxic” in data set [5]. This compound showed an IC50 in [6] of over 400 µM.
Take `[O-]/[N+](=C\c1nc(-c2ccccc2)ns1)C1CCCCC1`: the PBN equivalents in [1] was found to be 4.6. The Activity was 23.6% in [2], 43% in [3], 11% in [4] and “Non-toxic” in [5]. Further, in [6], the midpoint of inhibition, the IC50, lay at 100 µM.
As for `CC(C)(C)/[N+]([O-])=C/c1ccc2no[n+]([O-])c2c1`, the PBN equivalents in data set [1] came to 16.5. Further, the Activity in [2] is 13.4%; in data set [3], 24%; in data set [4] it was 17%; in [5] it was “Non-toxic”. In data set [6], this compound came in with an IC50 of 150 µM.
Regarding `COc1ccc(-c2nsc(/C=[N+](\[O-])C(C)(C)C)n2)cc1`, the Papp in data set [8] is 12.5 ×10⁻⁶ cm/s. Besides, the PBN equivalents in [1] turned out to be 7. Besides, the Activity in [2] is 25%; in [3], 46%; in data set [4], 10%; in data set [5] it was “Non-toxic”. The IC50 in data set [6] is over 400 µM.
With `CC(C)(C)/[N+]([O-])=C/c1nsc(-c2ccccc2)n1`, the PBN equivalents in [1] amounted to 2. Further, the Activity in [2] was 20%; in data set [3] it was 36%; in data set [4], 41%; in data set [5] it was “Non-toxic”. The compound also showed an IC50 in data set [6] of over 400 µM.
Regarding `CC(C)(C)/[N+]([O-])=C/c1ccccc1`, the Activity in data set [10] came to 20%; in [2], 20.6%; in [3], 37%; in [4] it was 0%. The PBN equivalents in [1] turned out to be 1. Also, the 50% inhibitory concentration (IC50) in data set [6] was over 400 µM.
Regarding `CC(C)(C)/[N+]([O-])=C/c1c(-c2ccccc2)no[n+]1[O-]`, the outcome in [7] was inactive. In addition, the PBN equivalents in [1] is 6. In addition, the results for the Activity in data set [2], in [4] and in [5] were 0%, 0% and “Non-toxic”, respectively. For the same compound, in data set [6], the 50% inhibitory concentration (IC50) was found to be 100 µM.

For the origin of these results see ChEMBL document CHEMBL1140119, “Heteroarylnitrones as drugs for neurodegenerative diseases: synthesis, neuroprotective properties, and free radical scavenger properties” (J Med Chem, 2008).
